Screening results from PubChem BioAssay.
TDP2 inh: blocks human TDP2 phosphodiesterase activity | O95551 | inhibition, % at 12.8 µM | recombinant TDP2, T5PNP hydrolysis, p-nitrophenol absorbance 415 nm | AID 720702 | 370,000 tested, 0.34% active;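 active = inhibition above the mean of all tested compounds plus 3 SD, set per campaign, cut at about 25% in these data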;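 note: 0% = DMSO with enzyme and 100% = buffer with substrate but no TDP2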
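System: recombinant human TDP2 / Amount: 120 nM TDP2 per well / Also added: 5 mM T5PNP chromogenic substrate / Doses: 12.8 µM single point, 1% DMSO / Incubation: 2 h at 37 °C / Detection: p-Nitrophenol epi absorbance / Evaluation: % inhibition relative to enzyme-containing and enzyme-free wells / Repeats: singlicate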
LEDGF integ inh: blocks HIV-1 LEDGF/p75-dependent DNA integration; TR-FRET IN-LEDGF/p75 DNA integration, Eu/Cy5; inhibition, % at 3.7 µM; 370,000 tested, 0.64% active;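 active = inhibition above the screen-wide mean plus 3 SD, cut at about 13% in these data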;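 note: signal is the Cy5 over europium emission ratio at 671 and 618 nm; 0% = plate median of compound wells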
CASP6 VEID inh: inhibitors of human caspase-6; P55212; purified caspase-6, Z-VEID-R110 cleavage fluorescence; inhibition, % at 12.5 µM; 350,000 tested, 0.53% active; AID 686996;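 active = mean inhibition across replicates at least about 35%, with every replicate also reaching that limit, limit read from the data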;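 note: 0% = median of neutral control wells and 100% = no fluorescence left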
MBD2 DNA inh: blocks human MBD2 binding to methylated DNA | Q9UBB5 | TR-FRET, MBD2 binding to methylated oligonucleotide | inhibition, % at 4.4 µM | 370,000 tested, 0.31% active | AID 686964; in the data active = inhibition above about 13%
UHRF1 binding: UHRF1 methyl-DNA binding inhibition; UHRF1 binding to methylated oligo, TR-FRET; inhibition, % at 4.4 µM; 370,000 tested, 0.75% active; in the data active = inhibition above about 21%;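 note: UHRF1 SRA domain binding a hemimethylated CpG hairpin DNA probe; 0% = median of test compound wells and 100% = reference inhibitor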
Target sequence (Q96T88 whole entry, looked up, the tested form may be a part): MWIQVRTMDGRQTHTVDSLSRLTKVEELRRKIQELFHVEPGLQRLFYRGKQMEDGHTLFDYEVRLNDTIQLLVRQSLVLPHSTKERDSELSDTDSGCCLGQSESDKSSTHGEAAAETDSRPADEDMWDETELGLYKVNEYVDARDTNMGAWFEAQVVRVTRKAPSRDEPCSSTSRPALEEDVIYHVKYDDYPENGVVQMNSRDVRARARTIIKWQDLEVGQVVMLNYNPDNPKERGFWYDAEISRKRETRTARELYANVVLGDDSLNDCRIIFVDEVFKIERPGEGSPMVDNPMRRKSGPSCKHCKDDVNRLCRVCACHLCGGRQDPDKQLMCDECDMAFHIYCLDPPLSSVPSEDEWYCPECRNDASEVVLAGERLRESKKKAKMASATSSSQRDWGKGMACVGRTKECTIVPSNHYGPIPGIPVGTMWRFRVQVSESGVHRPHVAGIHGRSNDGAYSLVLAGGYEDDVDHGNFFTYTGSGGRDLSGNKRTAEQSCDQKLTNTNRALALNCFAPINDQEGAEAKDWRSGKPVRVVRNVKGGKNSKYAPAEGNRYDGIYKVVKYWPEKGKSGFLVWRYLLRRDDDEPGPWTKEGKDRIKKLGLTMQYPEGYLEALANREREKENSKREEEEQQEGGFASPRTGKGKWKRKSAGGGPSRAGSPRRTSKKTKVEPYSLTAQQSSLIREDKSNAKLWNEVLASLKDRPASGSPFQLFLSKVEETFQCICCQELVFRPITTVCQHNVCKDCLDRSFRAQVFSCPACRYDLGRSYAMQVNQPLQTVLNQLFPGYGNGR
NSD2 HMT inh: blocks human histone methyltransferase NSD2; 310,000 tested, 0.54% active; inhibition, % at 12.5 µM; O96028; NSD2 peptide methylation, AlphaScreen, 120 min; in the data active = inhibition above about 50%
Active calls of the source: *; . = not tested or not shown. Sampled rows, rich in hits. Any-hit rate of the full collection: about 1.9%.

SMILES	TDP2 inh	LEDGF integ inh	CASP6 VEID inh	MBD2 DNA inh	UHRF1 binding	NSD2 HMT inh
CCOc1ccc(S(=O)(=O)N2CCN(Cc3ccco3)CC2)cc1	17	6	2	7	27*	3
Cc1sc2nc(COC(=O)c3c(F)cccc3F)[nH]c(=O)c2c1C	-6	-1	-3	4	38*	-2
CN(CCNC(=O)CCCOc1cc(=O)n(C)c2ccccc12)Cc1ccccc1	0	1	3	6	21*	2
CCN(C(=O)COC(=O)c1oc2ccccc2c1C)c1c(N)n(Cc2ccccc2)c(=O)[nH]c1=O	4	-2	54*	-1	1	1
COc1cccc(/C=N/NC(=S)NCCc2ccccc2)c1	-2	0	35*	9	2	-1
COc1ccc(S(=O)(=O)N2CC[C@@H]3[C@@H](CO)Nc4ccc(C#Cc5ccccc5OC)cc4[C@@H]32)cc1	.	.	2	.	.	.
Nc1ccc2ccc(O)cc2c1	-6	1	4	-1	1	0
CC1(C(=O)Nc2cccc(C#N)c2)CCN1C(=O)C/C=C/c1ccccc1 (stereo not drawn)	-17	1	0	-8	24*	5
CC(/C=N/Nc1nc2ccccc2[nH]1)=C\c1ccccc1	-12	7	36*	4	-3	0
Cc1cc2c(cc1C)C(=O)C(Br)=C(N)C2=O	9	1	74*	-15	-17	48
O=C(NC1(C(F)(F)F)N=C(c2ccccc2)NC1=O)c1ccccc1 (stereo not drawn)	4	0	0	3	-4	.
COc1cc(C(=O)c2ccccc2)c(OC)cc1C(=O)Nc1ccc(O)cc1	-10	11	4	10	27*	3
O=C(Nc1cccc(S(=O)(=O)NC2=NCCC2)c1)c1cc(-c2ccco2)nc2ccccc12	-1	17*	4	24*	30*	21
COc1ccc(/C([O-])=C(/C(=S)Nc2ccc(C)c(C)c2)n2c[n+](C)c3ccccc32)cc1OC	-1	2	-5	4	26*	10
COC(=O)C[C@H]1CC[C@H]2[C@@H](COC[C@@H](O)CN2S(=O)(=O)c2ccccc2C)O1	.	.	0	.	.	.
Cc1cc(C)n(/C(=C/N(C)C)C(=O)c2ccccc2)n1	-4	6	-4	-4	0	3
CC(=O)c1cccc(NC(=O)c2ccccc2N(C)S(=O)(=O)c2ccc(C)cc2)c1	-6	0	-1	2	3	14
COc1ccc(-c2nc3cc(C)c(Br)c(C)n3c2Cc2ccccc2C(F)(F)F)cc1OC	9	-2	-2	7	25*	.
CC(C)CCNC(=O)C1(C)CCN1Cc1ccc2ccccc2c1 (stereo not drawn)	3	3	-1	2	34*	-3
C=CC[C@@H](CC(=O)N[C@H](CO)Cc1ccccc1)C(=O)N[C@H](COC(=O)[C@@H](CC=C)CC(=O)OC(C)(C)C)Cc1c[nH]c2ccccc12	-11	0	0	1	26*	.
CCC(C)NC(=O)CCNS(=O)(=O)c1ccc(Br)cc1 (stereo not drawn)	-3	0	.	1	32*	1
CN(C)c1ccc(CNc2nc(-c3ccccc3)nn2S(C)(=O)=O)cc1	0	1	-2	-4	-1	-2
CCCN1[C@@H]2Cn3c(ccc(C4=CCCCC4)c3=O)[C@H]1[C@@H](C(=O)N1CCc3ccccc3C1)[C@@H]2CO	.	.	1	.	.	.
CCN(CC)S(=O)(=O)c1ccc(Oc2ccccc2)c(N)c1	3	2	0	-2	2	0
Cc1ccc(C(=O)NCc2ccco2)cc1	7	6	-1	-1	-1	1
SMILES	TDP2 inh	LEDGF integ inh	CASP6 VEID inh	MBD2 DNA inh	UHRF1 binding	NSD2 HMT inh
C[C@@H]1CN([C@@H](C)CO)C(=O)c2cc(NC(=O)Nc3ccc4c(c3)OCO4)ccc2O[C@H]1CN(C)S(=O)(=O)c1ccccc1	.	.	-3	.	.	.
CCOc1cc(NC(=O)c2ccco2)c(OCC)cc1NC(=O)CCc1ccccc1OC	7	15*	.	0	-1	.
COc1ccc(-c2ccc3n(c2=O)C[C@@H]2[C@@H](CO)[C@H](C(=O)Nc4ccccc4)N(C)[C@H]32)cc1	.	.	1	.	.	.
CCN(CC)S(=O)(=O)c1cccc(NC(=O)COC(=O)C2COc3ccccc3O2)c1 (stereo not drawn)	9	1	.	0	24*	0
COc1ccc(S(=O)(=O)NCc2ccccn2)cc1NC(=O)c1ccccc1	0	3	1	11	36*	-9
COCCn1c(SCC(=O)Nc2ccccc2OC)nc2c([nH]c3ccccc32)c1=O	-7	-1	70*	-3	0	-6
CCS(=O)(=O)Nc1ccc2c(c1)C(=O)N(C)[C@H]1CC[C@H](CC(=O)N3CCCCC3)O[C@H]1CO2	.	.	-4	.	.	.
CNC[C@H]1OCCCC[C@@H](C)Oc2ccc(NC(=O)c3ccncc3)cc2C(=O)N([C@@H](C)CO)C[C@@H]1C	.	.	-4	.	.	.
COc1ccc(S(=O)(=O)NNC(=O)Cc2csc(C)n2)cc1[N+](=O)[O-]	14	8	56*	-2	-3	2
CC(C)C(OC(=O)c1ccco1)C(=O)NCc1ccco1 (stereo not drawn)	-5	-3	.	3	33*	0
N#C[C@H]1[C@H](c2ccccc2)[C@@H](CO)N1C(=O)CN1CCOCC1	.	.	-4	.	.	.
COC(=O)c1ccc(N2CCOCC2)c(NC(=O)Nc2cccc(OC)c2)c1	3	-5	0	-4	24*	.
NC(=O)Cn1cc(C(=O)C(=O)N2CCOCC2)c2ccccc21	-10	-1	45*	1	2	-1
COc1cccc(/C=C/C(=O)OCC(=O)NCC2CCCO2)c1 (stereo not drawn)	1	2	.	-3	-1	-3
Cc1ccc(NC(=O)CN2C(=O)S/C(=C\c3cc(C)n(-c4cccc(C(=O)O)c4)c3C)C2=O)cc1	0	0	39*	0	-3	-6
Cc1oc2c(CN(C)C)c(O)ccc2c(=O)c1-c1cscn1	38*	0	.	-3	4	.
Oc1c(Cl)cc(Cl)cc1C=Nc1ccc(N2CCOCC2)cc1	22	6	-1	3	3	7
O=C(COC(=O)/C=C/c1cccc(C(F)(F)F)c1)NC(=O)NCc1ccco1	-1	4	-2	-6	0	-2
C[C@@H]1CN([C@H](C)CO)C(=O)c2cc(C#CC3CCCCC3)cnc2O[C@H]1CN(C)Cc1cccnc1	1	3	-2	9	23*	.
CO[C@@H]1CN(C)C(=O)c2cc(NS(=O)(=O)c3cn(C)cn3)ccc2OC[C@H](C)N(Cc2cccc(F)c2)C[C@H]1C	.	.	-2	.	.	.
CCCCCOc1ccc(C2C(C(=O)c3ccc(C)o3)=C(O)C(=O)N2c2cc(C)on2)cc1 (stereo not drawn)	2	2	39*	-4	-1	1
COc1ccc(Br)c(C=O)c1OS(=O)(=O)c1ccc(C)cc1	3	16*	4	-1	-2	-4
COCCNC(=O)C[C@H]1C[C@@H]2c3cc(NC(=O)NC4CCCCC4)ccc3O[C@@H]2[C@H](CO)O1	.	.	1	.	.	.
CCN(C(=O)COC(=O)/C=C/c1ccco1)C1CCCCC1	8	6	57*	7	18	10
O=C(OCc1ccc(F)cc1)c1ccc2c(c1)-c1ccccc1C2=O	1	-3	.	-1	1	2
